Experimental findings from ChEMBL document CHEMBL4392884, “Sesquiterpene Lactones from Artemisia argyi: Absolute Configuration and Immunosuppressant Activity” (J Nat Prod, 2019) are described below.

One may read the IC50 as the concentration needed to halve the response being measured.

For series [1], the system named is T-cell. Kind of series: Immunosuppressant activity in human T lymphocytes assessed as inhibition of anti-human CD3 and anti-human CD28 monoclonal antibody-induced T lymphocyte proliferation incubated for 72 hrs by FACS analysis. It counts as functional, cell-based. The method, boiled down:
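Stimulated human T lymphocytes were exposed to compounds over 0.01−30 μg/mL. Proliferation was read by FACS, with forward and side scatter used to score antiproliferative activity and cytotoxicity together. Three independent experiments were run, expressed as mean ± standard deviation relative to the untreated, stimulated control.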
A general note: Flow cytometry measures light scatter and fluorescence of single cells or particles in a stream.

Series [2] relates to T-cell. Description: Toxicity in anti-human CD3 and anti-human CD28 monoclonal antibody-stimulated human T lymphocytes assessed as induction of apoptosis at 3 times antiproliferative IC50 incubated for 48 hrs by annexin V-FITC and propidium iodide staining based FACS analysis.

In the case of `C=C1[C@@H](OC(C)=O)C[C@@H](O)[C@]2(C)CCC3=C(COC(C)=O)C(=O)O[C@@H]3[C@@H]12`, the IC50 in series [1] is 13.8 µM. On the same count and under the same terms, the result for `COc1ccc(-c2cc(=O)c3c(O)c(OC)c(O)cc3o2)cc1OC` [EUPATILIN] reads 11.7 µM. As for `C=C1C(=O)O[C@H]2[C@H]1[C@@H](OC(C)=O)CC(C)=C1C[C@H]3O[C@@]3(C)[C@@H]12`, the Activity entry in series [2] is on record as “Non-Toxic”. Further, in series [1], the IC50 came out at 1.9 µM. Take `C=C1C(=O)O[C@H]2[C@H]1CC[C@@](C)(O)[C@@]13O[C@@H]1[C@@H]1O[C@]1(C)[C@H]23`: in series [1], the IC50 was found to be 3.7 µM.

Take `C=C1C(=O)O[C@@H]2[C@H]3C(C)=CC[C@@H](O)[C@]3(C)CC[C@@H]12` [SANTAMARIN]: the IC50 in series [1] is 19.6 µM.

As to `C=C1C(=O)O[C@H]2[C@H]1CC[C@@](C)(O)[C@]13O[C@H]1[C@H]1O[C@@]1(C)[C@H]23` [ARTECANIN], the IC50 in series [1] is 2.7 µM. Same read-out and setting: the result for `C=C1C(=O)O[C@@H]2[C@@H]3[C@@]4(C=C[C@@]3(C)[C@@]3(C4)C(=O)O[C@@H]4[C@H]5C(C)=CC(=O)C5=C(C)C[C@H](OC(C)=O)[C@H]43)[C@](C)(O)CC[C@@H]12` reads 3.2 µM; that for `C=C1C(=O)O[C@H]([C@@H]2C(=O)C=C[C@]2(C)O)[C@H]1CCC(C)=O` (relative stereo) [SECOTANAPARTHOLIDE B], 1 µM. Still for that read-out and setting: the result for `C=C1C(=O)O[C@H]([C@H]2C(=O)C=C[C@@]2(C)O)[C@H]1CCC(C)=O` (relative stereo) reads 1.2 µM; that for `COc1cc(-c2cc(=O)c3c(O)c(OC)c(O)cc3o2)ccc1O` [JACEOSIDINE], 5.8 µM.
